Reference: ChEMBL document CHEMBL1799919, “Design, synthesis, biological evaluation, and structure-activity relationships of substituted phenyl 4-(2-oxoimidazolidin-1-yl)benzenesulfonates as new tubulin inhibitors mimicking combretastatin A-4” (J Med Chem, 2011)
The source made the active and inactive calls. No cut-off for these calls is given here.

Assays:
MCF7 = experiment: Antiproliferative activity against human MCF7 cells after 48 hrs by sulforhodamine B assay; format: functional, cell-based; details: MCF7, 48 h
M21 [1] = experiment: Disruption of cytoskeleton microtubule structure of human M21 cells at 5 times IC50 after 16 hrs by indirect immunofluorescence assay; format: functional, cell-based
Method in brief: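 Fixed in 3.7% formaldehyde, permeabilized with saponin, and stained with anti-β-tubulin (TUB 2.1), Alexa-488 secondary and DAPI. Microtubule structure scored by fluorescence microscopy.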

MDA-MB-231 [2] = experiment: Antiproliferative activity against human MDA-MB-231 cells after 48 hrs by sulforhodamine B assay; format: functional, cell-based; details: MDA-MB-231, 48 h
[3] = Antiproliferative activity against multidrug-resistant human CEM/VLB cells after 48 hrs by sulforhodamine B assay; format: functional
CHO-VV 3-2 = experiment: Antiproliferative activity against colchicine- and vinblastine-resistant CHO-VV 3-2 cells after 48 hrs by sulforhodamine B assay; details: Cricetulus griseus, CHO-VV 3-2, 48 h
CEM-VLB = experiment: Resistant ratio of IC50 for multidrug-resistant human CEM-VLB cells to IC50 for human CEM cells; format: functional
Method in brief: (§1)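 Ratio of the IC50 in the resistant line (CEM-VLB, CHO-TAX 5-6 or CHO-VV 3-2) to the IC50 in its parental line (CEM or CHO).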

L1210 = experiment: Antiproliferative activity against mouse L1210 cells after 48 hrs by sulforhodamine B assay; format: functional, cell-based; details: L1210, 48 h
[4] = Toxicity against fertilized chicken embryo assessed as mortality at 1 ug per egg, iv by CAM assay; format: organism-based, Gallus gallus; details: in vivo, read-out: Activity
Method in brief: (§2)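 Fertilized chicken eggs incubated 10 days with automatic turning, then static. HT-1080 cells (3.5 × 10^5 cells/egg) grafted onto exposed CAM. On day 11, drug in DMSO diluted into cremophor/ethanol/PBS (6.25/6.25/87.5 v/v) excipient, DMSO below 0.5%, 100 μL injected iv into 10-12 eggs. Eggs incubated to day 17, dead embryos counted. Untreated eggs used for normalization. Two independent experiments, at least 10 eggs each.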

CHO-TAX 5-6 [5] = experiment: Antiproliferative activity against paclitaxel-resistant CHO-TAX 5-6 cells after 48 hrs by sulforhodamine B assay; format: functional, cell-based; details: Cricetulus griseus, CHO-TAX 5-6, 48 h
CCRF-CEM = experiment: Antiproliferative activity against human CEM cells after 48 hrs by sulforhodamine B assay; format: functional, cell-based
[6] = Antiproliferative activity against mouse P388D1 cells after 48 hrs by sulforhodamine B assay; format: functional, cell-based; details: P388D1, 48 h
M21 [7] = experiment: Cell cycle arrest in human M21 cells assessed as accumulation at S phase at 5 times IC50 after 24 hrs using propidium iodide staining by flow cytometric analysis (reference value: 30%); format: functional
SK-OV-3 = experiment: Antiproliferative activity against human SKOV3 cells after 48 hrs by sulforhodamine B assay; format: functional, cell-based; details: SK-OV-3, 48 h
[8] = Antiproliferative activity against mouse B16F0 cells after 48 hrs by sulforhodamine B assay; format: functional, cell-based; details: B16F0, 48 h
HT-1080 [9] = experiment: Antiproliferative activity against human HT1080 cells after 48 hrs by sulforhodamine B assay; format: functional, cell-based; details: HT-1080, 48 h
M21 [10] = experiment: Cell cycle arrest in human M21 cells assessed as accumulation at G2/M phase at 5 times IC50 after 24 hrs using propidium iodide staining by flow cytometric analysis (reference value: 9%); format: functional
HT-29 = experiment: Antiproliferative activity against human HT-29 cells after 48 hrs by sulforhodamine B assay; format: functional, cell-based; details: HT-29, 48 h
M21 [11] = experiment: Antiproliferative activity against human M21 cells after 48 hrs by sulforhodamine B assay; format: functional, cell-based; details: M21, 48 h
MDA-MB-231 [12] = experiment: Displacement of N,N'-ethylenebis(iodoacetamide) from colchicine-binding site of beta-tubulin in human MDA-MB-231 cells at 1000 times IC50 preincubated for after 2 hrs before N,N'-ethylenebis(iodoacetamide) addition measured after 1.5 hrs by chemiluminescence assay; format: cell-based
Method in brief: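 EBI (100 μM final) added for 1.5 h at 37 °C; controls received 0.5% DMSO. Lysates (20 μg protein) run on 10% SDS-PAGE and blotted with anti-β-tubulin (TUB 2.1). β-tubulin–EBI adduct band detected by ECL.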

DU-145 = experiment: Antiproliferative activity against human DU145 cells after 48 hrs by sulforhodamine B assay; format: functional, cell-based; details: DU-145, 48 h
CHO = experiment: Antiproliferative activity against CHO cells after 48 hrs by sulforhodamine B assay; format: functional, cell-based; details: Cricetulus griseus
M21 [13] = experiment: Cell cycle arrest in human M21 cells assessed as accumulation at G0/G1 phase at 5 times IC50 after 24 hrs using propidium iodide staining by flow cytometric analysis (reference value: 61%); format: functional
HT-1080 [14] = experiment: Antivasculogenic activity against human HT1080 cells xenografted in chicken chorioallantoic membrane assessed as inhibition of tumor growth at 1 ug per egg, iv measured on day 14 by CAM assay; format: functional; parameters: scale not given: the % may be the effect or the level left
CHO-TAX 5-6 [15] = experiment: Resistant ratio of IC50 for paclitaxel-resistant CHO-TAX 5-6 cells to IC50 for CHO cells; format: functional, Cricetulus griseus; method in brief: as §1
K562 = experiment: Antiproliferative activity against human K562 cells after 48 hrs by sulforhodamine B assay; format: functional, cell-based; details: K562, 48 h
HT-1080 [16] = experiment: Antivasculogenic activity against human HT1080 cells xenografted in chicken chorioallantoic membrane assessed as inhibition of tumor growth at 3 ug per egg, iv measured on day 14 by CAM assay; format: functional
[17] = Toxicity against fertilized chicken embryo assessed as mortality at 3 ug per egg, iv by CAM assay; format: organism-based, Gallus gallus; details: in vivo, read-out: Activity; method in brief: as §2
HT-1080 [18] = experiment: Antivasculogenic activity against human HT1080 cells xenografted in chicken chorioallantoic membrane assessed as inhibition of tumor growth at 10 ug per egg, iv measured on day 14 by CAM assay; format: functional; parameters: scale not given: the % may be the effect or the level left
[19] = Toxicity against fertilized chicken embryo assessed as mortality at 10 ug per egg, iv by CAM assay; format: organism-based, Gallus gallus; details: in vivo; method in brief: as §2

Structure (SMILES) | IC50 (MCF7) | Activity (M21 [1]) | IC50 (MDA-MB-231 [2]) | IC50 [3] | IC50 (CHO-VV 3-2) | Ratio IC50 (CEM-VLB) | IC50 (L1210) | IC50 (CHO-TAX 5-6 [5]) | IC50 (CCRF-CEM) | IC50 [6] | Activity (M21 [7]) | IC50 (SK-OV-3) | IC50 [8] | IC50 (HT-1080 [9]) | Activity (M21 [10]) | IC50 (HT-29) | IC50 (M21 [11]) | inhibition (MDA-MB-231 [12]) | IC50 (DU-145) | Activity (M21 [13]) | also measured
COc1cc(OS(=O)(=O)c2ccc(N3CCNC3=O)cc2)cc(OC)c1OC | 5 nM | Active | 9.4 nM | 9.5 nM | 8.2 nM | 1.3 | 5.4 nM | 3 nM | 7.1 nM | 2.7 nM | 1% | 6.1 nM | 9.2 nM | 5.9 nM | 98% | 4 nM | 4 nM | Active | 8.5 nM | 1% | mortality [4]: 8%; IC50 (CHO): 7.4 nM; Activity (HT-1080 [14]): 39%; Ratio IC50 (CHO-TAX 5-6 [15]): 0.41; IC50 (K562): 2.5 nM
Cc1ccc(C)c(OS(=O)(=O)c2ccc(N3CCNC3=O)cc2)c1 | 14 nM | Active | 69 nM | 23 nM | 21 nM | 1.2 | 21 nM | 14 nM | 19 nM | 19 nM | 20% | 29 nM | 49 nM | 24 nM | 77% | 10 nM | 8.5 nM | Active | 57 nM | 3% | Activity (HT-1080 [16]): Active; IC50 (CHO): 18 nM; mortality [17]: 13%; Ratio IC50 (CHO-TAX 5-6 [15]): 0.78; IC50 (K562): 18 nM
O=C1NCCN1c1ccc(S(=O)(=O)Oc2cccc(I)c2)cc1 | 18 nM | Active | 48 nM | 18 nM | 20 nM | 1.1 | 19 nM | 8.9 nM | 17 nM | 18 nM | 21% | 23 nM | 30 nM | 19 nM | 77% | 11 nM | 10 nM | Active | 57 nM | 2% | Activity (HT-1080 [16]): Active; IC50 (CHO): 17 nM; mortality [17]: 43%; Ratio IC50 (CHO-TAX 5-6 [15]): 0.52; IC50 (K562): 14 nM
O=C1NCCN1c1ccc(S(=O)(=O)Oc2c(F)cccc2F)cc1 | 32 nM | Active | 100 nM | 87 nM | 74 nM | 1.3 | 67 nM | 38 nM | 68 nM | 76 nM | 33% | 72 nM | 91 nM | 65 nM | 62% | 29 nM | 15 nM | Active | 170 nM | 5% | Activity (HT-1080 [16]): Active; IC50 (CHO): 73 nM; mortality [17]: 13%; Ratio IC50 (CHO-TAX 5-6 [15]): 0.52; IC50 (K562): 65 nM
CCOc1cccc(OS(=O)(=O)c2ccc(N3CCNC3=O)cc2)c1 | 19 nM | Active | 55 nM | 32 nM | 39 nM | 1.6 | 19 nM | 12 nM | 20 nM | 20 nM | 20% | 42 nM | 65 nM | 34 nM | 78% | 18 nM | 12 nM | Active | 72 nM | 2% | Activity (HT-1080 [16]): Active; IC50 (CHO): 32 nM; mortality [17]: 13%; Ratio IC50 (CHO-TAX 5-6 [15]): 0.38; IC50 (K562): 18 nM
COc1cc(OC)cc(OS(=O)(=O)c2ccc(N3CCNC3=O)cc2)c1 | 10 nM | Active | 14 nM | 9.2 nM | 15 nM | 1.3 | 6.4 nM | 5.2 nM | 7.1 nM | 7.8 nM | 24% | 6.8 nM | 25 nM | 8.2 nM | 75% | 8 nM | 4.3 nM | Active | 25 nM | 1% | Activity (HT-1080 [16]): 56%; IC50 (CHO): 7.3 nM; mortality [17]: 10%; Ratio IC50 (CHO-TAX 5-6 [15]): 0.71; IC50 (K562): 7.5 nM
O=C1NCCN1c1ccc(S(=O)(=O)Oc2cccc(Cl)c2)cc1 | 13 nM | Active | 45 nM | 20 nM | 20 nM | 1.2 | 17 nM | 9.3 nM | 17 nM | 19 nM | 19% | 22 nM | 46 nM | 19 nM | 79% | 15 nM | 9.2 nM | Active | 58 nM | 2% | Activity (HT-1080 [16]): 46%; IC50 (CHO): 18 nM; mortality [17]: 0%; Ratio IC50 (CHO-TAX 5-6 [15]): 0.52; IC50 (K562): 16 nM
COc1ccc(/C=C\c2cc(OC)c(OC)c(OC)c2)cc1O [COMBRETASTATIN A4] | 5.6 nM | Active | – | – | – | – | – | – | – | – | 0% | – | – | – | 98% | 61 nM | 4.3 nM | Active | – | 2% | Activity (HT-1080 [16]): 45%; mortality [4]: 18%; mortality [17]: 41%; Activity (HT-1080 [14]): 48%
COc1ccc(OS(=O)(=O)c2ccc(N3CCNC3=O)cc2)cc1 | 160 nM | Active | 760 nM | 320 nM | 250 nM | 1.3 | 250 nM | 200 nM | 250 nM | 260 nM | 5% | 320 nM | 510 nM | 240 nM | 95% | 130 nM | 98 nM | Active | 650 nM | 0% | Activity (HT-1080 [18]): 13%; Activity [19]: Active; IC50 (CHO): 240 nM; Ratio IC50 (CHO-TAX 5-6 [15]): 0.83; IC50 (K562): 240 nM
